The values that follow come from ChEMBL document CHEMBL4033790, “Design and Synthesis of Novel Deuterated Ligands Functionally Selective for the γ-Aminobutyric Acid Type A Receptor (GABAAR) α6 Subtype with Improved Metabolic Stability and Enhanced Bioavailability” (J Med Chem, 2018).

Each structure is given as a SMILES string.

Series [1] is described as follows: Drug metabolism in human liver microsomes assessed as CYP450 mediated-O-demethylated 7-hydroxy-2-(4-hydroxyphenyl)-2H-pyrazolo[4,3-c]quinolin-3(5H)-one metabolite formation after 60 mins by LC-MS analysis. As to conditions: 1 h; call rule not given here. It counts as ADME. In a few lines:
(§1)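 The 60-min samples from the human or mouse liver microsome incubations (10 µM compound, 0.5 mg/mL protein, NADPH regenerating system, 37 °C, pH 7.4) were run on LC-MS in SIM mode with dual ESI/APCI ionization. The method was calibrated to each component's retention time and mass, and the peak intensities of the parent and O-demethylated metabolites were measured.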

The test system of series [2] is Liver. Description: Half life in human liver microsomes at 10 uM by LC-MS/MS analysis. The format is ADME, microsome. In a few lines: (§2)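 Compound at 10 μM final was preincubated 5 min at 37 °C with NADPH regenerating system in phosphate buffer, pH 7.4. Human or mouse liver microsomes (0.5 mg/mL protein) were added to start the reaction. Samples were taken at 0 (no microsomes) and 10–60 min and measured by LC-MS/MS against an internal standard. Half-life = 0.693/k, with k the slope of ln peak-area ratio versus time. Three experiments, each in duplicate.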

Series [3] is described as follows: Terminal elimination half-life in Wistar rat plasma at 10 mg/kg, ip administered as single dose by HPLC-MS/MS analysis. As to conditions: read-out: beta t1/2 (converted). The format is ADME, organism-based. The gist of the method:
(§3)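 Male Wistar rats (250–350 g) received a single i.p. dose of 10 mg/kg as a 5 mg/ml suspension in 85% water, 14% propylene glycol and 1% Tween 80. Three rats per time point were sacrificed at 5, 20, 60, 180 and 720 min for plasma and brain. Samples were cleaned up by solid-phase extraction and quantified by HPLC-MS/MS.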

Series [4] is described as follows: Drug metabolism in mouse liver microsomes assessed as CYP450 mediated-O-demethylated 2-(4-hydroxyphenyl)-7-(trideuteriomethoxy)-5H-pyrazolo[4,3-c]quinolin-3-one metabolite formation after 60 mins by LC-MS analysis. It counts as ADME. The settings on record: 1 h. The gist of the method:
as §1
A general note: Microsomes from liver hold many membrane-bound enzymes, among them those of drug oxidation.

Series [5] in a line: Metabolic stability in mouse liver microsomes assessed as parent compound remaining at 10 uM after 60 mins by LC-MS analysis. The format is ADME, microsome. As to conditions: read-out: Stability. The gist of the method:
(§4)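 The 60 min samples of the microsomal incubation (10 μM compound, human or mouse liver microsomes at 0.5 mg/mL, NADPH regenerating system, 37 °C) were analysed by LC-MS. Detection used SIM mode with dual ESI/APCI ionization, calibrated to the retention times and masses of the parent and its O-demethylated metabolites. Peak intensities were measured.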

In series [6] the test system is HepG2. Description: Cytotoxicity against human HepG2 cells assessed as reduction in cell viability up to 400 uM after 48 hrs by CellTiter-Glo assay. It counts as cell-based. As to conditions: hepg2, 48 h. The gist of the method: (§5)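 HEK293T and HepG2 cells grown in high-glucose DMEM with non-essential amino acids, 10 mM HEPES, penicillin/streptomycin and 10% heat-inactivated FBS. Cells were harvested with trypsin and plated; compound was pin-transferred 3 h later. Incubation was 48 h, then CellTiter-Glo luminescence was read. Controls were DMSO (negative) and a cytotoxic aminoketone (positive). Quadruplicates, three independent runs, normalized to controls, nonlinear regression.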
Background: ATP-based viability assays read luminescence as a measure of living cells.

Series [7] can be described thus: Tmax in Wistar rat plasma at 10 mg/kg, ip administered as single dose by HPLC-MS/MS analysis. The format is ADME, organism-based. The gist of the method:
as §3

The nature of series [8]: AUC (0 to 12 hrs) in Wistar rat plasma at 10 mg/kg, ip administered as single dose by HPLC-MS/MS analysis. The format is ADME, organism-based. Details: time < 12 hr, dose 10 mg/kg, route intraperitoneal.
A short description of series [9]: Ratio of brain AUC (0 to t) to plasma AUC (0 to t), Kp of the compound in Wistar rat at 10 mg/kg, ip administered as single dose by HPLC-MS/MS analysis. It counts as ADME, organism-based.
Series [10] can be described thus: Cmax in Wistar rat plasma at 10 mg/kg, ip administered as single dose measured at 5 to 720 mins post dose by HPLC-MS/MS analysis. The format is ADME, organism-based. Also noted: dose 10 mg/kg, route intraperitoneal. In a few lines: (§6)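 Male Wistar rats (250-350 g) given a single 10 mg/kg i.p. dose of a 5 mg/ml suspension in 85% distilled water, 14% propylene glycol, 1% Tween 80. Three rats per time point (5, 20, 60, 180, 720 min). Blood and brain were collected after sacrifice. Drug was recovered by solid phase extraction and quantified by HPLC-MS/MS.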

Series [11] relates to HEK-293T. In words: Cytotoxicity against HEK293T cells assessed as reduction in cell viability up to 400 uM after 48 hrs by CellTiter-Glo assay. It counts as cell-based. As to conditions: human. The gist of the method:
as §5

A short description of series [12]: Drug metabolism in mouse liver microsomes assessed as CYP450 mediated-O-demethylated 7-hydroxy-2-(4-methoxyphenyl)-2H-pyrazolo[4,3-c]quinolin-3(5H)-one metabolite formation after 60 mins by LC-MS analysis. It counts as ADME. The settings on record: 1 h. The gist of the method: as §1
The nature of series [13]: Drug metabolism in human liver microsomes assessed as CYP450 mediated-O-demethylated 7-hydroxy-2-(4-methoxyphenyl)-2H-pyrazolo[4,3-c]quinolin-3(5H)-one metabolite formation after 60 mins by LC-MS analysis. It counts as ADME. The settings on record: 1 h. In a few lines:
as §1

Series [14] can be described thus: Terminal elimination half-life in Wistar rat brain at 10 mg/kg, ip administered as single dose by HPLC-MS/MS analysis. As to conditions: read-out: beta t1/2 (converted). The format is ADME, organism-based. In a few lines: as §3
For series [15], the system named is Brain. In words: AUC (0 to 12 hrs) in Wistar rat brain at 10 mg/kg, ip administered as single dose by HPLC-MS/MS analysis. The format is ADME, organism-based. Also noted: dose 10 mg/kg, time < 12 hr, route intraperitoneal. As to conditions: in vivo.
The nature of series [16]: Metabolic stability in human liver microsomes assessed as parent compound remaining at 10 uM after 60 mins by LC-MS analysis. It counts as ADME, microsome. The settings on record: read-out: Stability. In a few lines: as §4
A short description of series [17]: Tmax in Wistar rat brain at 10 mg/kg, ip administered as single dose by HPLC-MS/MS analysis. The format is ADME, organism-based. The gist of the method: as §3
Series [18] has as its target Voltage-gated inwardly rectifying potassium channel KCNH2 (Homo sapiens, UniProt Q12809). Description: Displacement of [3H]-dofetilide from human ERG expressed in HEK cell membranes at >10 uM after 60 to 90 mins by scintillation counting. A general note: Loss of bound radioactivity is the signal in a displacement assay; it reports binding, not function.
The nature of series [19]: Drug metabolism in mouse liver microsomes assessed as CYP450 mediated-O-demethylated 7-hydroxy-2-(4-hydroxyphenyl)-2H-pyrazolo[4,3-c]quinolin-3(5H)-one metabolite formation after 60 mins by LC-MS analysis. It counts as ADME. As to conditions: 1 h. The gist of the method:
as §1

A short description of series [20]: Drug metabolism in human liver microsomes assessed as CYP450 mediated-O-demethylated 2-(4-hydroxyphenyl)-7-(trideuteriomethoxy)-5H-pyrazolo[4,3-c]quinolin-3-one metabolite formation after 60 mins by LC-MS analysis. The settings on record: 1 h. It counts as ADME. The gist of the method:
as §1

A short description of series [21]: Cmax in Wistar rat brain at 10 mg/kg, ip administered as single dose measured at 5 to 720 mins post dose by HPLC-MS/MS analysis. Also noted: dose 10 mg/kg, route intraperitoneal. The format is ADME, organism-based. The gist of the method: as §6
Series [22] has as its system Mus musculus. Description: Neurotoxicity in Swiss Webster mouse assessed as induction of motor impairment at 40 mg/kg administered via oral gavage measured after 10 to 60 mins by rotarod method. It counts as toxicity, organism-based. As to conditions: in vivo. In a few lines:
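Female mice were given a single oral gavage dose of 40 mg/kg, either in 50% PBS/40% propylene glycol/10% DMSO or, for poorly soluble compounds, in 2% polyethylene glycol plus 2.5% hydroxymethyl cellulose. Rotarod performance was tested 10, 30 and 60 min after dosing, with diazepam 5 mg/kg as positive control.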

The nature of series [23]: Drug metabolism in human liver microsomes assessed as CYP450 mediated-O-demethylated 7-bromo-2-(4-hydroxyphenyl)-2H-pyrazolo[4,3-c]quinolin-3(5H)-one metabolite formation after 60 mins by LC-MS analysis. As to conditions: 1 h. It counts as ADME. The gist of the method:
as §1

Series [24] concerns Liver. In words: Half life in mouse liver microsomes at 10 uM by LC-MS/MS analysis. The format is ADME, microsome. In a few lines:
as §2

The nature of series [25]: Drug metabolism in mouse liver microsomes assessed as CYP450 mediated-O-demethylated 7-bromo-2-(4-hydroxyphenyl)-2H-pyrazolo[4,3-c]quinolin-3(5H)-one metabolite formation after 60 mins by LC-MS analysis. It counts as ADME. The settings on record: 1 h. In a few lines:
as §1

Series [26] is described as follows: Drug metabolism in mouse liver microsomes assessed as CYP450 mediated-O-demethylated 2-(6-hydroxypyridin-3-yl)-7-methoxy-2H-pyrazolo[4,3-c]quinolin-3(5H)-one metabolite formation after 60 mins by LC-MS analysis. The format is ADME. As to conditions: 1 h. In a few lines:
as §1

A short description of series [27]: Drug metabolism in human liver microsomes assessed as CYP450 mediated-O-demethylated 2-(6-hydroxypyridin-3-yl)-7-methoxy-2H-pyrazolo[4,3-c]quinolin-3(5H)-one metabolite formation after 60 mins by LC-MS analysis. It counts as ADME. As to conditions: 1 h. The gist of the method:
as §1

Series [28] in a line: Drug metabolism in mouse liver microsomes assessed as CYP450 mediated-O-demethylated 7-hydroxy-2-(6-hydroxypyridin-3-yl)-2H-pyrazolo[4,3-c]quinolin-3(5H)-one metabolite formation after 60 mins by LC-MS analysis. The format is ADME. The settings on record: 1 h. The gist of the method:
as §1

The nature of series [29]: Drug metabolism in human liver microsomes assessed as CYP450 mediated-O-demethylated 7-hydroxy-2-[6-(trideuteriomethoxy)-3-pyridyl]-5H-pyrazolo[4,3-c]quinolin-3-one metabolite formation after 60 mins by LC-MS analysis. It counts as ADME. As to conditions: 1 h. In a few lines: as §1
Series [30] in a line: Drug metabolism in mouse liver microsomes assessed as CYP450 mediated-O-demethylated 7-hydroxy-2-[6-(trideuteriomethoxy)-3-pyridyl]-5H-pyrazolo[4,3-c]quinolin-3-one metabolite formation after 60 mins by LC-MS analysis. The format is ADME. As to conditions: 1 h. The gist of the method: as §1
The nature of series [31]: Drug metabolism in human liver microsomes assessed as CYP450 mediated-O-demethylated 7-hydroxy-2-(6-hydroxypyridin-3-yl)-2H-pyrazolo[4,3-c]quinolin-3(5H)-one metabolite formation after 60 mins by LC-MS analysis. It counts as ADME. As to conditions: 1 h. In a few lines:
as §1

Sequence of Voltage-gated inwardly rectifying potassium channel KCNH2 (Q12809 whole entry): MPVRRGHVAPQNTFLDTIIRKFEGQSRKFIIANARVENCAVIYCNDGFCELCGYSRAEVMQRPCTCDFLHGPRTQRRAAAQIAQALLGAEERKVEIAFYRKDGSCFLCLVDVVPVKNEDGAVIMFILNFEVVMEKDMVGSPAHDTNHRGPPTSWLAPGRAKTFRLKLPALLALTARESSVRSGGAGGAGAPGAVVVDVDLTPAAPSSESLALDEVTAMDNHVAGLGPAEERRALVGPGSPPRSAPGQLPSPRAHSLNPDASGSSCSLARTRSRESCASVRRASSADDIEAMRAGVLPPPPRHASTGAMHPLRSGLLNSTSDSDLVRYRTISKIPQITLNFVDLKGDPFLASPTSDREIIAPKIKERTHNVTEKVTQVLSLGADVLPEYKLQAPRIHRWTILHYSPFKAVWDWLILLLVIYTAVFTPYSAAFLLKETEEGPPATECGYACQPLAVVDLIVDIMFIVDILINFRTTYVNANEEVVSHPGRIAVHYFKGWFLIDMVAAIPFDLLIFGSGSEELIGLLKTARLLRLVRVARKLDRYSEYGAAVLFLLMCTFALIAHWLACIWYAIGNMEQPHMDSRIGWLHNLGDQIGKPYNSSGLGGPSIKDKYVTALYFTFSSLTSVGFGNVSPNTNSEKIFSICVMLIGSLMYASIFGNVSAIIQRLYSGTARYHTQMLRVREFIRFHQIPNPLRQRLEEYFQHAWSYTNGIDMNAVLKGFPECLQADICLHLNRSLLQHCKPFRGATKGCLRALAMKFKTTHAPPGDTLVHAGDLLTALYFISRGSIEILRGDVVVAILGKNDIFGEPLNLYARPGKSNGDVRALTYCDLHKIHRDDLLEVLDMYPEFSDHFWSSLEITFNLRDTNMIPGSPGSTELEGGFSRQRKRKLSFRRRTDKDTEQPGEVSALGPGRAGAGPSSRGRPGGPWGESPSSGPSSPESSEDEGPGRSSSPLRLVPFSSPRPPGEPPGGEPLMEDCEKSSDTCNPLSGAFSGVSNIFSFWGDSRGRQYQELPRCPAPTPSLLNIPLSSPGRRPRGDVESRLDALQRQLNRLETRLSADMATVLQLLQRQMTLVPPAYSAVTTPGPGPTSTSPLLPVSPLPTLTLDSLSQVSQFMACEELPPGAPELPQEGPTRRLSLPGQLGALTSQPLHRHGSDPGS

For orientation: Tmax means the time from dosing to the highest level. The AUC(0-t) is exposure summed from dosing to a finite time, without extrapolation to infinity. Read a high AUC(0-t) as more exposure. For orientation: Kp means tissue or fluid exposure divided by exposure in the circulation. As a reminder, the Cmax is the maximum level reached in the sampled fluid or tissue. Regarding `[2H]C([2H])([2H])Oc1ccc2c3nn(-c4ccc(OC)cc4)c(=O)c-3c[nH]c2c1`, the Drug metabolism entry in [1], in series [4], in series [12], in series [13], in series [19] and in series [20] was “Metabolite_Detected” in each case. The compound also yielded a t1/2 in series [2] of 11.1 h. Moreover, the figures for the half-life in [3] and in series [14] were 2.46 h and 2.6 h, respectively. In addition, the remaining at 1 h, 10 µM in series [5] was 93.2%; in series [16], 92%. The Activity result in [6], in [11] and in series [22] was “Non-Toxic” each time. The values for the time of peak concentration (Tmax) in series [7] and in series [17] were 1.67 h and 2.11 h, respectively. For the same compound, in series [8], the AUC(0-t) at 12 h came out at 25300 ng·h/mL. Further, the partition ratio (Kp) in series [9] came to 0.16. The values for the peak concentration (Cmax) in series [10] and in [21] were 3740 ng/mL and 657 ng/g, respectively. The AUC in series [15] was determined as 4125.92 ng·h/g. Moreover, the “inhibition (INH)” value in [18] is “Not Active”.
In the case of `[2H]C([2H])([2H])Oc1ccc(-n2nc3c4ccc(Br)cc4[nH]cc-3c2=O)cc1`, the remaining at 1 h, 10 µM was 73.8% in series [5] and 81.5% in [16]. Also, the Activity entry in [6], in series [11] and in series [22] was “Non-Toxic” in each case. The Drug metabolism result in series [23] and in series [25] was “Metabolite_Detected” each time. Moreover, the t1/2 in [24] turned out to be 2.3 h. Besides, the “inhibition (INH)” value in series [18] is given as “Not Active”.
For `[2H]C([2H])([2H])Oc1ccc(-n2nc3c4ccc(OC)cc4[nH]cc-3c2=O)cn1`, the Drug metabolism result in [26], in series [27], in series [28], in series [29], in [30] and in [31] was “Metabolite_Detected” each time. Moreover, the values for the remaining at 1 h, 10 µM in series [5] and in series [16] were 92.4% and 92.6%, respectively. Also, the “inhibition (INH)” value in series [18] is on record as “Not Active”. For the same compound, the Activity entry in series [22] is reported as “Non-Toxic”.
